Bioassay records deposited in PubChem BioAssay by several laboratories.
STAT1 blocker – reduces IFN-gamma driven STAT1 reporter signal; NIH 3T3 STAT1-luciferase reporter, luminescence; inhibition, % at 5.5 µM; 200,000 compounds, 0.35% hits;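 active = inhibition above a set limit, the mean inhibition across all tested compounds plus 3 SD, cut at about 34% in these data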;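 note: 0% = IFN-gamma with DMSO and 100% = IFN-gamma with 300 µM nifuroxazide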
STAT3 inh – reduces IL-6 driven STAT3 reporter signal; U3A cells, IL-6 STAT3-luciferase reporter, luminescence; host cell line lacks STAT1; inhibition, % at 5.5 µM; 190,000 compounds, 0.89% hits;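 active = inhibition above the mean inhibition across all screened compounds plus 3 SD, cut at about 44% in these data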;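 note: 0% = DMSO only wells and 100% = 100 µM nifuroxazide control wells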
TRAIL sens C8 – sensitizes caspase-8 expressing cells to TRAIL. NB7+C8 cells + TRAIL, ATPlite viability luminescence. inhibition (viability loss, TRAIL sensitization), % at 10 µM. 360,000 compounds, 1% hits. AID 624354;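 active = compounds causing at least 50% loss of cell viability in the single-dose screen, relative to plate controls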
PPC-1+TRAIL kill – compounds killing PPC-1 cancer cells with TRAIL present (potentiator screen, no TRAIL-free arm). cell killing (% activity), % at 4 µM or 5 µM. 220,000 compounds, 0.41% hits. PPC-1 cells + TRAIL, ATPLite viability luminescence. AID 1443;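 active = cell killing above 50% in the first pass at 4 µM, then a duplicate retest at 5 µM averaging 50% or more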;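 note: plate controls were cells with TRAIL plus DMSO for no effect and medium-only wells lacking cells for full effect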
HSP90 inh – HSP90 refolding inhibition in rabbit reticulocyte lysate; inhibition, % at 5.6 µM; luciferase refolding luminescence, 3 h; AID 1789; 290,000 compounds, 0.91% hits;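 active = inhibition above the screen-wide mean plus 3 SD, computed separately per campaign, cut at about 16% in these data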;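 note: 0% = DMSO wells and 100% = 60 µM geldanamycin wells; inhibitors lower the luminescence because luciferase stays unfolded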
STAT3 act – activators of IL-6 induced STAT3 signaling | U3A cells, IL-6 STAT3-luciferase reporter, luminescence; 100% = signal with IL-6 EC80 alone | 190,000 compounds, 0.91% hits | activation (% of control), % at 5.6 µM | AID 871;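 active = activation above the screen-wide mean of compound activation plus 3 SD, cut at about 130% in these data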;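 note: 0% = background luminescence of wells with medium and substrate only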
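Material: STAT1-lacking human U3A cells, STAT3 luciferase reporter | Benchmarks: IL-6-only wells as 100% reference | Probe or stimulus: IL-6 (33 ng/mL) | Timing: Compound 1 h, then IL-6 6 h at 37 °C | Detection: Luminescence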
HSP90 inh confirm – HSP90 inhibition, confirmation assay. 2,300 compounds, 64% hits. inhibition, % at 5.9 µM. rabbit reticulocyte lysate, luciferase refolding luminescence, 3 h. shares compounds with HSP90 inh; in the data active = inhibition above about 18%;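 note: 0% = vehicle wells and 100% = reference inhibitor wells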
luciferase ctr – blocks native firefly luciferase in HSP90 counter-screen; 2,300 compounds, 48% hits; shares compounds with HSP90 inh; inhibition, % at 5.9 µM; purified native firefly luciferase, luminescence; AID 1847;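 active = inhibition above the mean inhibition of all tested sample wells plus 3 SD, cut at about 10% in these data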;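 note: 0% = DMSO with luciferase and 100% = wells lacking luciferase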
Target sequence (P08659 whole entry, looked up): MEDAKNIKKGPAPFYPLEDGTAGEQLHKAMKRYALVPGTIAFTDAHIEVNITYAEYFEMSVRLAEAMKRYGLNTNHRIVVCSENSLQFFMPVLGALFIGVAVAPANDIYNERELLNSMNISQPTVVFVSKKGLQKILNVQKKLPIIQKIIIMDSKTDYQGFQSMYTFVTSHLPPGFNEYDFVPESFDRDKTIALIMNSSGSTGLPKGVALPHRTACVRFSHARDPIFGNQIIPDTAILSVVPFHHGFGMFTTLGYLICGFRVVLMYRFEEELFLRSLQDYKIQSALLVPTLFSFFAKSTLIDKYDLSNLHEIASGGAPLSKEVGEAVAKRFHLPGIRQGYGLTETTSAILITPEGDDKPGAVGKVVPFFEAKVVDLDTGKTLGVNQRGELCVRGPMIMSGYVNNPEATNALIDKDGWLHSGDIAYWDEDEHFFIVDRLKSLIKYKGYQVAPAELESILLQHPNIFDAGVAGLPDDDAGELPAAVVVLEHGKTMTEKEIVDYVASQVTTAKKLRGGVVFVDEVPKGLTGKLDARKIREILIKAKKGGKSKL
The depositor's hits bear a star; x = not tested or not shown. A selection: hits, their analogues and other compounds. The true share with any hit is near 2.3%.

SMILES	STAT1 blocker	STAT3 inh	TRAIL sens C8	PPC-1+TRAIL kill	HSP90 inh	STAT3 act	HSP90 inh confirm	luciferase ctr
Cc1c(C(=O)CN2CCCC(C)(C)C2)c2ccccc2n1C	x	x	-25	x	1	x	x	x
COC(=O)c1cccc(NC(=O)NC(=O)c2ccccc2Cl)c1	x	x	20	-9	29*	x	71*	16*
Cc1cc(C)c2oc(-c3cccc(N)c3)nc2c1	x	x	16	x	0	x	x	x
O=C(Nc1ccc(C(=O)N2CCCCC2)cc1)c1ccccc1Cl	x	x	23	x	-4	x	x	x
Cc1cccc(-c2noc(CNS(=O)(=O)c3ccccc3)n2)c1	x	x	-16	x	-2	x	x	x
O=C(OCc1ccc(Br)cc1)c1cccnc1	x	x	-20	x	41*	x	-5	-16
NS(=O)(=O)c1cccc(NC(=O)c2ccc(S(=O)(=O)N3CCCCCC3)cc2)c1	x	x	3	x	x	x	x	x
CCC(C)c1ccc(NC(=O)c2ccco2)cc1 (centres undefined)	x	x	73*	x	41*	x	69*	63*
O=C(NC1CCCC1)C(c1ccncc1)N(Cc1ccccc1)C(=O)c1ccc(-c2ccccc2)[nH]1 (centres undefined)	-1	-15	18	0	-6	113	x	x
COc1ccc2c(c1)Cc1sc(NC(=O)c3ccccc3)nc1-2	-40	13	16	20	18*	89	-3	-28
S=C(c1ccc(N2CCCC2)c(Br)c1)N1CCCCC1	-4	14	3	17	22*	92	0	-18
COc1cc(/C=C/[N+](=O)[O-])ccc1OCc1cccc(C(=O)O)c1	90*	93*	x	-3	63*	20	51*	2
Cc1nn(CCC(=O)O)c(C)c1C	3	3	-5	7	3	97	x	x
Cc1c(C)c2ccc(OCc3ccc(C(=O)O)o3)c(C)c2oc1=O	26	38	0	-6	75*	68	87*	45*
CCCCn1c(N)c(N(CCOC)C(=O)CSc2n[nH]c(-c3ccc(C)cc3)n2)c(=O)[nH]c1=O	x	x	1	x	x	x	x	x
CC1(C(=O)NCc2ccccc2)Cc2c(-c3cccc(C(F)(F)F)c3)ccnc2O1 (centres undefined)	x	x	21	x	x	x	x	x
Cc1cc(O)c(S(=O)(=O)c2ccccc2)c(C)c1NS(=O)(=O)c1ccccc1	x	x	-6	x	18*	x	21*	-8
O=C(NCC(=O)N(Cc1ccccc1)C(C(=O)NC1CCCC1)c1cccnc1)c1ccco1 (centres undefined)	0	0	-13	8	-5	101	x	x
Nc1cc2nn(-c3ccccc3)nc2cc1Cl	-74	-13	-4	-1	43*	123	18*	-8
NC1=NC(=Nc2ccc(Cl)cc2)c2ccccc21	-5	6	-4	0	-4	92	x	x
Cn1c(C2CCCN2C(=O)OC(C)(C)C)n[nH]c1=S (centres undefined)	2	13	-4	2	34*	92	-1	-4
C(=C\c1ccc2ccccc2n1)/c1ccccc1	x	x	73*	44	35*	x	83*	77*
CN(Cc1ccccc1)Cc1cc(=O)oc2ccc3ccccc3c12	x	x	-10	x	x	x	x	x
Oc1c(C=Nc2cccnc2)sc2ccccc12	3	-18	14	27	23*	119	16*	18*
CC(=O)c1cccc(Nc2nc(-c3sc(N)nc3C)cs2)c1	x	x	6	x	52*	x	1	-10
SMILES	STAT1 blocker	STAT3 inh	TRAIL sens C8	PPC-1+TRAIL kill	HSP90 inh	STAT3 act	HSP90 inh confirm	luciferase ctr
O=C(Nc1ccc(NC(=O)C2CC2)cn1)c1ccccc1	x	x	50*	x	17*	x	39*	21*
CN1CCN(C(=O)C2=C[C@@H](c3ccc(Br)cc3)C[C@@H](OCc3ccc(CO)cc3)O2)CC1	6	x	-4	-3	25*	x	-3	-4
CC(C)(C)c1ccc(C(=O)Nc2nnc(SCC(=O)NCC3CCCO3)s2)cc1 (centres undefined)	x	x	94*	x	36*	x	54*	45*
CCOC(=O)c1cn2nc(N3CCCC3)ccc2n1	x	x	42	31	34*	x	67*	43*
COc1ccc(C2C(C(=O)N3CC(C)CC(C)C3)c3ccccc3C(=O)N2C)cc1 (centres undefined)	-6	12	28	0	1	94	x	x
C=CCN1C(=O)OC2(CCCCC2)C1(C)O (centres undefined)	-16	4	-11	10	-2	99	x	x
O=C(O)CCCn1c(=O)[nH]c2ccccc2c1=O	-2	6	-4	4	-1	99	x	x
CCc1sc(C(=O)Nc2ccc(NC(C)=O)cc2)cc1C	-5	-7	1	25	-2	104	x	x
O=C(NC1CCCCC1)NC1(C(=O)NCCCN2CCOCC2)CCCCC1	-6	3	-18	6	27*	99	-1	-3
CC1=CC2=NC(=O)/C(=C\c3cccn3CCOc3cc(C)ccc3C)C(=N)N2O1	4	5	6	-9	53*	95	-2	-8
CCC(C)(C)C1CCc2c(sc(NC(=O)c3cccs3)c2C(N)=O)C1 (centres undefined)	16	10	11	30	16	93	x	x
O=C(CC(Nc1ccccc1Cl)C(=O)OCC(=O)c1cccs1)c1ccccc1 (centres undefined)	-26	16	14	22	32*	92	43*	38*
CC(O)CNC(=S)Nc1ccccc1 (centres undefined)	2	5	14	5	23*	97	-6	-13
Cc1[nH]c2ccccc2c1C(c1ccccn1)N1CCC(C)CC1 (centres undefined)	-9	10	-6	-4	46*	94	1	-6
CCCc1cc(=O)[nH]c(SCC(=O)N2CCC(C(=O)OCC)CC2)n1	11	4	-13	-17	7	96	x	x
Fc1ccc(NC(=S)Nc2cccc3ccccc23)cc1	x	x	8	x	2	x	x	x
Cn1c(=O)[nH]c(=O)c2c1nc(N1CCCCC1)n2C/C=N/Nc1ccc(C(=O)O)cc1	x	x	-22	19	41*	x	29*	36*
COc1ccc(C(=O)Nn2c(SCC(=O)NC3CCCC3)nc3ccccc3c2=O)cc1	-30	16	10	13	72*	89	52*	49*
Cc1cc(CC(C)C)n(-c2nc3ccccc3c(=O)n2OCc2ccccc2)n1	3	-31	30	17	18*	128	15	9.5*
COc1ccc(/C(O)=C2/C(=O)C(=O)N(Cc3cccnc3)C2c2ccccn2)cc1 (centres undefined)	-8	0	2	20	2	104	x	x
CC1Cc2ccccc2N1S(=O)(=O)c1cnc(Cl)c(Br)c1 (centres undefined)	x	x	-9	38	1	x	x	x
C/C(=N\NC(=O)c1ccc(F)cc1)c1cccc(NC(=O)c2cccc(F)c2)c1	x	x	6	x	0	x	x	x
